Experimental data published in paper PMC4535690 (Angewandte Chemie (International ed. in English), 2015).
Where a SMILES comes first, the peptide text is derived from it. The star is where a group is joined. Acetyl(thymin-1-yl) = Cc1cn(CC(=O)*)c(=O)[nH]c1=O; Adenin9ylacetyl = Nc1ncnc2c1ncn2CC(=O)*

Assays:
PC12 cells = test: Biocompatibility; assay type: cell-based; conditions: 7 days incubation (Figures S10, S11 and S12)
In short: (§1)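 Nucleopeptides were tested singly and as two-component heterodimer mixtures. HeLa cells (24 h doubling time) were incubated for 3 days, and PC12 cells (92 h doubling time) for 7 days. Viability was then assessed as a measure of biocompatibility.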

HeLa cells = test: Biocompatibility; assay type: cell-based; conditions: 3 days incubation, single nucleopeptide (Figures S11 and S12)
In short: as §1

proteinase K = proteinase K (Parengyodontium album, UniProt P06873); test: Proteolytic stability on incubation with proteinase K; assay type: in vitro ADME; conditions: single component, 0.2 mg/mL in HEPES buffer pH 7.4; proteinase K 3.2 U/mL; 24 h at 37 °C (Figure 3A; KTTPV Figure S9)
Sequence of proteinase K (P06873 106-384, species assumed): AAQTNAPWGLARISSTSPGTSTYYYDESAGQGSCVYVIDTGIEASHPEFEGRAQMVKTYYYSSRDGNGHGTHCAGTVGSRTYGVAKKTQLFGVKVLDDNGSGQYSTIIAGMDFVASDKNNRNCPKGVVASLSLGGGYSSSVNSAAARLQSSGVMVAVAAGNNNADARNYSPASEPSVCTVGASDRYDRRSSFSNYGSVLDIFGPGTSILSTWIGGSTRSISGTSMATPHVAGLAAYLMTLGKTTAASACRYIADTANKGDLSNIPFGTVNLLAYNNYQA

Row | Compound | Toxicity / inhibition of proliferation of PC12 cells (PC12 cells) | Toxicity to HeLa cells (HeLa cells) | Compound remained after incubating with proteinase K (proteinase K)
1 | Cc1cn(CC(=O)N[C@@H](CCCCN)C(=O)N[C@H](C(=O)N[C@H](C(=O)N2CCC[C@H]2C(=O)N[C@H](C(=O)O)C(C)C)[C@@H](C)O)[C@@H](C)O)c(=O)[nH]c1=O [compound 1] ({Acetyl(thymin-1-yl)}-KTTPV-OH; N-terminus and C-terminus assumed) | no toxicity | no toxicity | –
2 | CC(C)[C@H](NC(=O)[C@@H]1CCCN1C(=O)[C@@H](NC(=O)[C@@H](NC(=O)[C@H](CCCCN)NC(=O)Cn1cnc2c(N)ncnc21)[C@@H](C)O)[C@@H](C)O)C(=O)O [compound 2] (Adenin9ylacetyl-KTTPV-OH; N-terminus and C-terminus assumed) | no toxicity | no toxicity | –
3 | LGFNI [compound 3] | no toxicity | no toxicity | hydrolyzes completely
